Results reported in ChEMBL document CHEMBL2406929, “An optimized pyrimidinol multifunctional radical quencher” (ACS Med Chem Lett, 2013).
pEC50: −log10 of the molar value. The source made the active and inactive calls. No cut-off for these calls is given here.

Tests used:
[1] = Effect on total ATP level in human Friedreich's ataxia lymphocytes at 25 uM after 48 hrs by bioluminescence assay relative to control; assay type: functional
Summary of the method: (§1)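 Total cellular ATP measured in CoQ10-deficient and FRDA lymphocytes grown in glucose-free medium supplemented with galactose, so that cells rely on oxidative phosphorylation. Compounds tested at 5, 10 and 25 μM for 48 h, added from DMSO (final <0.5%). ATP expressed as % of untreated control.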

[2] = Effect on total ATP level in human Friedreich's ataxia lymphocytes at 10 uM after 48 hrs by bioluminescence assay relative to control; assay type: functional; summary of the method: as §1
[3] = Effect on total ATP level in human Friedreich's ataxia lymphocytes at 5 uM after 48 hrs by bioluminescence assay relative to control; assay type: functional; summary of the method: as §1
[4] = Effect on total ATP level in CoQ10-deficient human GM17932 cells at 25 uM after 48 hrs by bioluminescence assay relative to control; assay type: functional; summary of the method: as §1
[5] = Effect on total ATP level in CoQ10-deficient human GM17932 cells at 10 uM after 48 hrs by bioluminescence assay relative to control; assay type: functional; summary of the method: as §1
[6] = Effect on total ATP level in CoQ10-deficient human GM17932 cells at 5 uM after 48 hrs by bioluminescence assay relative to control; assay type: functional; summary of the method: as §1
Homo sapiens [7] = species: Homo sapiens; assay: Cytoprotective activity against diethyl maleate-induced loss of mitochondrial membrane integrity in human Friedreich's ataxia lymphocytes at 500 nM incubated overnight prior to diethyl maleate-treatment measured after 140 mins by TMRM staining-based FACS flow cytometric analysis relative to control; assay type: functional
Summary of the method: (§2)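 Δψm in FRDA lymphocytes after diethyl maleate treatment. Cells stained with 250 nM TMRM and analyzed by flow cytometry on the FL2-H channel, 10,000 events per sample. Result is the % of cells with intact Δψm (top-right quadrant). FCCP uncoupler used as positive control. Final DMSO <0.5%. Means ± SEM of three independent experiments run in duplicate.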

Homo sapiens [8] = species: Homo sapiens; assay: Cytoprotective activity against diethyl maleate-induced loss of mitochondrial membrane integrity in human Friedreich's ataxia lymphocytes at 250 nM incubated overnight prior to diethyl maleate-treatment measured after 140 mins by TMRM staining-based FACS flow cytometric analysis relative to control; assay type: functional; summary of the method: as §2
Homo sapiens [9] = species: Homo sapiens; assay: Cytoprotective activity against diethyl maleate-induced loss of mitochondrial membrane integrity in human Friedreich's ataxia lymphocytes at 100 nM incubated overnight prior to diethyl maleate-treatment measured after 140 mins by TMRM staining-based FACS flow cytometric analysis relative to control; assay type: functional; summary of the method: as §2
[10] = Cytoprotective activity against BSO-induced cell death in human Friedreich's ataxia fibroblasts preincubated for 12 hrs prior to BSO-treatment measured after 48 hrs by luminescence assay
Homo sapiens [11] = species: Homo sapiens; assay: Decrease in total ATP level in human Friedreich's ataxia lymphocytes after 48 hrs by bioluminescence assay; assay type: functional; summary of the method: as §1
Homo sapiens [12] = species: Homo sapiens; assay: Decrease in total ATP level in CoQ10-deficient human GM17932 cells after 48 hrs by bioluminescence assay; assay type: functional; summary of the method: as §1
Homo sapiens [13] = species: Homo sapiens; assay: Antioxidant activity in human Friedreich's ataxia lymphocytes assessed as inhibition of diethyl maleate-induced lipid peroxidation at 100 to 500 nM incubated overnight prior to diethyl maleate-treatment measured after 120 mins by C11-BODIPY581/591 staining-based FACS flow cytometric analysis; assay type: functional
Summary of the method: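 Glutathione depletion by diethyl maleate in FRDA lymphocytes. Cells stained with C11-BODIPY581/591; oxidized green fluorescence read by FACS on the FL1-H channel. Lipid peroxidation taken as the increase in geometric mean fluorescence intensity relative to the untreated control, expressed as % scavenging activity. Compounds added from DMSO (final DMSO <0.5%). Mean ± SEM, n = 3.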

Homo sapiens [14] = species: Homo sapiens; assay: Reversal of 4-nitrobenzoate-induced reduction in mitochondrial ATP level in CoQ10-deficient human Friedreich's ataxia lymphocytes at 10 uM after 6 days by bioluminescence assay; assay type: functional
Homo sapiens [15] = species: Homo sapiens; assay: Reversal of 4-nitrobenzoate-induced reduction in mitochondrial ATP level in CoQ10-deficient human Friedreich's ataxia lymphocytes at 5 uM after 6 days by bioluminescence assay; assay type: functional
Homo sapiens [16] = species: Homo sapiens; assay: Decrease in mitochondrial ATP level in CoQ10-deficient human Friedreich's ataxia lymphocytes at 5 uM after 6 days by bioluminescence assay in presence of 4-nitrobenzoate; assay type: functional
Homo sapiens [17] = species: Homo sapiens; assay: Decrease in mitochondrial ATP level in CoQ10-deficient human Friedreich's ataxia lymphocytes at 5 uM after 6 days by bioluminescence assay; assay type: functional

**Q.** For `CCCCCCCCCCc1nc(N(C)C)nc(OC)c1O`, which Activity [1] is on record?
**A.** Its Activity is 58%.

**Q.** What about the Activity [2] of the same molecule?
**A.** Its Activity is 87%.

**Q.** What about the Activity [3] of the same molecule?
**A.** The Activity was 94%.

**Q.** What about the Activity [4] of the same molecule?
**A.** Its Activity is 58%.

**Q.** And the Activity [5]?
**A.** The Activity was 83%.

**Q.** What about the Activity [6] of the same molecule?
**A.** Its Activity is 96%.

**Q.** And the Activity (Homo sapiens [7])?
**A.** The Activity was 88%.

**Q.** And the Activity (Homo sapiens [8])?
**A.** The Activity was 80%.

**Q.** And the Activity (Homo sapiens [9])?
**A.** Its Activity is 68%.

**Q.** What about the pEC50 [10] of the same molecule?
**A.** Its pEC50 is 7.17.

**Q.** What does the source list for `CCCCCCCCCCC1=C(C)C(=O)C(OC)=C(OC)C1=O` [DECYLUBIQUINONE]?
**A.** Activity (Homo sapiens [11]): Dose-dependent effect; Activity (Homo sapiens [12]): Dose-dependent effect; Activity [1]: 63%; Activity [2]: 76%; Activity [3]: 93%; Activity [4]: 63%; Activity [5]: 99%; Activity [6]: 100%; Activity (Homo sapiens [7]): 90%; Activity (Homo sapiens [8]): 82%; Activity (Homo sapiens [9]): 60%; pEC50 [10]: 7.25

**Q.** Which results are given for `COc1nc(N(C)C)nc(CCCCCCCCCCOCC23CC4CC(CC(C4)C2)C3)c1O`?
**A.** Activity [1]: 72%; Activity [2]: 103%; Activity [3]: 107%; Activity [4]: 64%; Activity [5]: 97%; Activity [6]: 105%; Activity (Homo sapiens [7]): 90%; Activity (Homo sapiens [8]): 82%; Activity (Homo sapiens [9]): 63%; inhibition (Homo sapiens [13]): Active; pEC50 [10]: 7.49

**Q.** Which results are given for `CCCCCCCCCCCCCCCCc1nc(N(C)C)nc(OC)c1OC(C)=O`?
**A.** Activity [1]: 92%; Activity [2]: 101%; Activity [3]: 109%; Activity [4]: 96%; Activity [5]: 109%; Activity [6]: 116%

**Q.** Which Activity [1] does the source give for `CCCCCCCCCCCCCCc1nc(N(C)C)nc(OC)c1O` here?
**A.** Its Activity is 55%.

**Q.** And the Activity [2]?
**A.** The Activity was 97%.

**Q.** And the Activity [3]?
**A.** Its Activity is 109%.

**Q.** And the Activity [4]?
**A.** Its Activity is 65%.

**Q.** And the Activity [5]?
**A.** Its Activity is 97%.

**Q.** What about the Activity [6] of the same molecule?
**A.** Its Activity is 105%.

**Q.** And the Activity (Homo sapiens [7])?
**A.** Its Activity is 92%.

**Q.** And the Activity (Homo sapiens [8])?
**A.** Its Activity is 88%.

**Q.** What about the Activity (Homo sapiens [9]) of the same molecule?
**A.** Its Activity is 77%.

**Q.** And the inhibition (Homo sapiens [13])?
**A.** The inhibition was “Active”.

**Q.** What about the pEC50 [10] of the same molecule?
**A.** Its pEC50 is 7.66.

**Q.** Which Activity (Homo sapiens [14]) does the source give for `COc1nc(N(C)C)nc(CCCCCCCCCCO)c1O` here?
**A.** The Activity was “inactive”.

**Q.** And the Activity [1]?
**A.** The Activity was 46%.

**Q.** And the Activity [2]?
**A.** Its Activity is 66%.

**Q.** And the Activity [3]?
**A.** Its Activity is 80%.

**Q.** What about the Activity (Homo sapiens [15]) of the same molecule?
**A.** The Activity was “Active”.

**Q.** What about the Activity [4] of the same molecule?
**A.** Its Activity is 54%.

**Q.** And the Activity [5]?
**A.** The Activity was 95%.

**Q.** What about the Activity [6] of the same molecule?
**A.** Its Activity is 102%.

**Q.** What about the Activity (Homo sapiens [7]) of the same molecule?
**A.** Its Activity is 68%.

**Q.** And the Activity (Homo sapiens [8])?
**A.** Its Activity is 48%.

**Q.** What about the Activity (Homo sapiens [9]) of the same molecule?
**A.** The Activity was 32%.

**Q.** And the inhibition (Homo sapiens [13])?
**A.** The inhibition was “Active”.

**Q.** And the pEC50 [10]?
**A.** Its pEC50 is 6.46.

**Q.** For `CCCCCCCCCCCCCCCCCCc1nc(N(C)C)nc(OC)c1O`, which Activity [1] is on record?
**A.** The Activity was 102%.

**Q.** And the Activity [2]?
**A.** The Activity was 102%.

**Q.** What about the Activity [3] of the same molecule?
**A.** Its Activity is 101%.

**Q.** And the Activity [4]?
**A.** Its Activity is 96%.

**Q.** What about the Activity [5] of the same molecule?
**A.** Its Activity is 98%.

**Q.** And the Activity [6]?
**A.** Its Activity is 98%.

**Q.** What about the Activity (Homo sapiens [7]) of the same molecule?
**A.** Its Activity is 73%.

**Q.** And the Activity (Homo sapiens [8])?
**A.** Its Activity is 55%.

**Q.** What about the Activity (Homo sapiens [9]) of the same molecule?
**A.** The Activity was 39%.

**Q.** What about the inhibition (Homo sapiens [13]) of the same molecule?
**A.** The inhibition was “Active”.

**Q.** And the pEC50 [10]?
**A.** The pEC50 was 6.58.

**Q.** With `Cc1nc(N(C)C)nc(CCCCCCCCCCO)c1O` as the molecule, how does the Activity [1] read?
**A.** Its Activity is 28%.

**Q.** And the Activity [2]?
**A.** Its Activity is 46%.

**Q.** And the Activity [3]?
**A.** Its Activity is 77%.

**Q.** What about the Activity [4] of the same molecule?
**A.** The Activity was 46%.

**Q.** What about the Activity [5] of the same molecule?
**A.** The Activity was 86%.

**Q.** What about the Activity [6] of the same molecule?
**A.** The Activity was 99%.

**Q.** And the Activity (Homo sapiens [7])?
**A.** Its Activity is 56%.

**Q.** What about the Activity (Homo sapiens [8]) of the same molecule?
**A.** The Activity was 37%.

**Q.** And the Activity (Homo sapiens [9])?
**A.** The Activity was 25%.

**Q.** What about the pEC50 [10] of the same molecule?
**A.** The pEC50 was 6.34.

**Q.** For `CCCCCCCCCCCCCCCCc1nc(N(C)C)nc(OC)c1O`, which Activity [1] is on record?
**A.** Its Activity is 80%.

**Q.** And the Activity [2]?
**A.** Its Activity is 96%.

**Q.** And the Activity [3]?
**A.** The Activity was 108%.

**Q.** And the Activity (Homo sapiens [15])?
**A.** The Activity was “Active”.

**Q.** What about the Activity [4] of the same molecule?
**A.** Its Activity is 90%.

**Q.** And the Activity [5]?
**A.** Its Activity is 106%.

**Q.** What about the Activity [6] of the same molecule?
**A.** The Activity was 118%.

**Q.** What about the Activity (Homo sapiens [7]) of the same molecule?
**A.** The Activity was 92%.

**Q.** What about the Activity (Homo sapiens [8]) of the same molecule?
**A.** Its Activity is 90%.

**Q.** What about the Activity (Homo sapiens [9]) of the same molecule?
**A.** Its Activity is 81%.

**Q.** What about the inhibition (Homo sapiens [13]) of the same molecule?
**A.** Its inhibition is “Active”.

**Q.** What about the pEC50 [10] of the same molecule?
**A.** The pEC50 was 7.60.

**Q.** For `COC1=C(OC)C(=O)C(CCCCCCCCCCO)=C(C)C1=O` [IDEBENONE], which Activity (Homo sapiens [16]) is on record?
**A.** The Activity was “Active”.

**Q.** What about the Activity (Homo sapiens [17]) of the same molecule?
**A.** Its Activity is “Active”.

**Q.** And the Activity (Homo sapiens [11])?
**A.** Its Activity is “Dose-dependent effect”.

**Q.** And the Activity (Homo sapiens [12])?
**A.** The Activity was “Dose-dependent effect”.

**Q.** And the Activity [1]?
**A.** The Activity was 3%.

**Q.** What about the Activity [2] of the same molecule?
**A.** Its Activity is 46%.

**Q.** And the Activity [3]?
**A.** Its Activity is 73%.

**Q.** And the Activity [4]?
**A.** The Activity was 2%.

**Q.** What about the Activity [5] of the same molecule?
**A.** The Activity was 46%.

**Q.** And the Activity [6]?
**A.** Its Activity is 80%.

**Q.** What about the Activity (Homo sapiens [7]) of the same molecule?
**A.** Its Activity is 45%.

**Q.** And the Activity (Homo sapiens [8])?
**A.** Its Activity is 26%.

**Q.** And the Activity (Homo sapiens [9])?
**A.** Its Activity is 18%.

**Q.** And the pEC50 [10]?
**A.** The pEC50 was 6.26.
